Measurements from ChEMBL document CHEMBL4513216, “Probing the Open Global Health Chemical Diversity Library for Multistage-Active Starting Points for Next-Generation Antimalarials” (ACS Infect Dis, 2020).

Assay: Toxicity liver stage against HepG2, at 10uM
Assay type: cell-based
Design: test concentration 10 uM, cell line HepG2-A16-CD81EGFP
Details: human, HepG2-A16-CD81EGFP cells; read-out: INHIBITION
Method in brief: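 Uninfected HepG2-A16-CD81EGFP cells, 3 × 10^3 per well, 1536-well, plated on prespotted compound at 10 μM final, parasite-free screening media added to match infected plates; puromycin 10 μM positive, DMSO 0.5% negative; run in parallel with 48 h PbLuc assay at 37 °C, 5% CO2; viability by CellTiter-Glo luminescence, normalized to controls.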

| Structure (SMILES) | cytotoxicity at 10 µM [%] |
| --- | --- |
| CN(C)C(=O)CN1C[C@H]2CC[C@@H](C1)N(Cc1cccc(Cl)c1Cl)C2 | -5.3 |
| CC(=O)N(Cc1ncc(C)o1)C1CCN(CCNC2CCCCC2)C1 (stereo not drawn) | 15.4 |
| CC(NC1CCSCC1)c1ccccc1-n1cccn1 (stereo not drawn) | -2.24 |
| CCn1ccnc1CN1CCCC1Cn1cc(C)cn1 (stereo not drawn) | -14.3 |
| Cn1ncc(N2CCOC(CCNC(=O)NC(C)(C)C)C2)cc1=O (stereo not drawn) | 22.6 |
| CCOC(C)c1nccn1CC(=O)Nc1cc(C)on1 (stereo not drawn) | -5.58 |
| Cn1cc(-c2cnc(N3CCOCC3)nc2)cc1C(=O)NCCO | 7.15 |
| CCc1cnc(N2CC[C@@H]3CN(C(C)=O)CCO[C@@H]3C2)nc1 | 9.1 |
| Cc1nnsc1C(=O)NCc1nn(C)c2c1COCC2 | -0.543 |
| COC(=O)N1CC(C)=C(C)CN1C(=O)Nc1ccc(Cl)cc1 | -7.97 |
| Cc1ccc(C(=O)NC2CCN(Cc3noc(C(C)C)n3)CC2)s1 | -10.7 |
| Cc1ccc(CN(C)C(=O)c2cccc(NC(N)=O)c2)o1 | 14.2 |
| O=C(C1CCOCC1)N1CCC2(CCC(C(=O)N3CCCC3)O2)CC1 (stereo not drawn) | 6.41 |
| CC(C)CN(CC(=O)O)C(=O)c1ccc(F)cc1 | -2.83 |
| COc1ccc2c(c1)CN(CC(=O)NC1CCCC1)CC2 | -1.77 |
| Clc1cccc(C[C@@H]2NCCC[C@@H]2Nc2ccccc2)c1 | 89.3 |
| O=C(N[C@@H]1CCN(c2nc3ccccc3o2)C[C@H]1O)c1cnccn1 | 3.52 |
| Cn1cc(C2CCCN2C(=O)COCCOc2ccccc2)cn1 (stereo not drawn) | -16.3 |
| CCC[C@H]1CN(S(=O)(=O)c2cc(C)ccc2F)C[C@@H]1N | 2.33 |
| CCc1ccccc1OCCN(C)C(=O)CCN1CCCCO1 | -57.1 |
| Cc1nc(CN2CCC3(CCCO3)CC2)c2ccccn12 | 2.07 |
| Cc1ccc(CC(=O)N2CC[C@@H]3CN(CCN(C)C)CCO[C@@H]3C2)cc1 | 2.73 |
| O=C(Nc1nnc(C(F)F)s1)N[C@H](CCO)c1ccccc1 | 1.88 |

| Structure (SMILES) | cytotoxicity at 10 µM [%] |
| --- | --- |
| COCc1nn(C(C)C)c2c1CCN(Cc1nccs1)C2 | 8.42 |
| CCS(=O)(=O)NC[C@]12COC[C@H]1CN(CCc1ccccc1)C2 | 6.07 |
| CC(C)(CNC(=O)Nc1ccc(S(=O)(=O)C(F)F)cc1)N1CCOCC1 | 4.44 |
| CC(=O)NCc1ccc(-c2ccccc2C(=O)O)cn1 | 1 |
| CC(=O)Nc1nc(-c2ccc(F)cc2)c[nH]1 | 2.41 |
| COC(=O)CCC(=O)Nc1ccc(Br)c(C)n1 | 7.07 |
| COc1ccc([C@@H]2CN(C(=O)CCC(F)(F)F)C[C@H]2NC(C)=O)cc1 | 2.12 |
| O=C(c1ccc(N2CCCC2)nn1)N1CCCc2cc(F)c(F)cc21 | -16.3 |
| CCN(C)Cc1cccc(CNC(=O)CSCc2ccncc2)c1 | 4.31 |
| CC(C)(C)CC(=O)NCCn1nc(C2CCNC2)c2cccnc21 (stereo not drawn) | -0.00173 |
| CCc1noc(C2CCCCN2C(=O)c2cc(C)n(C)n2)n1 (stereo not drawn) | 11.2 |
| Cc1csc(N2CCCN(C(=O)C(C)n3cncn3)CC2)n1 (stereo not drawn) | -3.6 |
| CCCc1nc(NCCCOC)c2c(n1)c(C)nn2CC | 24.6 |
| O=C(O)C1(O)CCN(c2ccc3cccc(Cl)c3n2)CC1 | 4.57 |
| CN(C)C(=O)CN1CCCCC1c1nc(N)ncc1-c1ccccc1 (stereo not drawn) | 4.19 |
| CC1(c2ccccc2)CCC(=O)N(CCN2CCOCC2)C1 (stereo not drawn) | -8.65 |
| Cc1nn(C)c(NC(=O)C2SCCc3ccccc32)c1C (stereo not drawn) | 45.8 |
| CC(C)CNC(=O)c1ccc2c(c1)nc1n2CCN(Cc2ccco2)C1 | -3.78 |
| O=C(c1cccnc1O)N1CCC(COc2ccccc2)CC1 | 9.53 |
| O=C(c1ccccc1)N(CC1CC1)c1cccnc1 | 7.27 |
| Cc1ccc(C2CSCCN2C(=O)c2ccccn2)cc1 (stereo not drawn) | 2.04 |
| CCOCC(O)CN1CCN(C(=O)c2ccc(N(C)C)nc2)CC1 (stereo not drawn) | -5.18 |
| Fc1ccc(-c2n[nH]cc2CNCCn2cccn2)cc1 | 8.1 |

| Structure (SMILES) | cytotoxicity at 10 µM [%] |
| --- | --- |
| COCC1N(C(=O)Nc2ccccc2)C2CCC1(O)CC2 (stereo not drawn) | 3.15 |
| Cc1nn(C)c(C)c1C1CCCN1C(=O)CCc1cscn1 (stereo not drawn) | -3.66 |
| CN(C)[C@@H]1CN(Cc2ccccc2O)C[C@H]1c1cn(C)c2ccccc12 | 6.6 |
| O=C(CSc1nnc[nH]1)NCc1cccs1 | 0.284 |
| COc1ccc(CNCC2CCN(c3ccccc3OC)C2)cc1O (stereo not drawn) | -8.54 |
| COc1ccc(Br)c(C(=O)NCC2CC2)c1 | 23.4 |
| Cc1nc(C(C)(C)NCc2nnc(C(C)C)o2)sc1C | 6.35 |
| Cc1ccc(C(C)(O)CNC(=O)CCn2ccnc2C(C)C)o1 (stereo not drawn) | 8.53 |
| CC(=O)N1CCN(C(=O)Nc2ccccc2)CC2(CC(=O)N(C)C2)C1 (stereo not drawn) | -8.93 |
| CN1CCN(Cc2cnc3n2CCN(C(=O)N2CCCC2)C3)CC1 | -72.3 |
| Cc1ccc(CC(=O)N2CCCC(c3n[nH]c4nccnc34)C2)cc1 (stereo not drawn) | -22.2 |
| CCN(CC)C(=O)Nc1ccc(N2CCSCC2)cc1C | -8.44 |
| COCCOc1ccc(NC(=O)N(C)Cc2ccsc2)cn1 | -2.81 |
| O=C(NCCn1ccnc1)NCC(c1ccco1)N1CCCCC1 (stereo not drawn) | 3.44 |
| CS(=O)(=O)NC[C@]12COC[C@H]1CN(C(=O)c1ncccn1)C2 | 4.9 |
| c1coc(CN2CCO[C@@]3(CCC[C@@H]3COCc3nccs3)C2)c1 | -73.5 |
| COc1ccnc(NC2CCN(CC(=O)N3CCCC3)CC2)n1 | -7.88 |
| CN(C)C(=O)CN1CCCc2c(F)cc(Br)cc21 | -0.682 |
| CCCn1cc(NC(=O)c2ccncc2)ccc1=O | -8.44 |
| Cn1ccnc1CN1CCC2(CCCN2c2ncccn2)CC1 | 7.55 |
| Cc1n[nH]c(C)c1-c1cnc(C2CCN(S(C)(=O)=O)CC2)cn1 | -1.57 |
| CC(=O)Nc1nc(C(=O)NCc2ccc(N3CCOC(C)C3)nc2)cs1 (stereo not drawn) | 0.109 |
| CC(C)n1c(=O)c2sccc2n(CC(=O)Nc2ccccc2)c1=O | 8.02 |

| Structure (SMILES) | cytotoxicity at 10 µM [%] |
| --- | --- |
| CC(C)CCCNC(=O)Nc1ccc(C(N)=O)c(Cl)c1 | 4.69 |
| COCCN(Cc1ccco1)Cc1nc(-c2ccc(C)c(F)c2)no1 | 3.68 |
| CSc1ccc(C(=O)N(c2ccc(F)cn2)C2CCOCC2)o1 | -10.7 |
| CC(NC(=O)NCc1ccoc1)c1ccc2c(c1)CCC(=O)N2 (stereo not drawn) | -1.12 |
| Cc1ncc(C(=O)N2CC[C@@]3(O)CCN(C4CCCCC4)C[C@H]3C2)cn1 | -135 |
| O=C(c1ccc(F)c(Br)c1)N1CCCN2CCCC2C1 (stereo not drawn) | -0.746 |
| N#Cc1nc(COc2ccc3c(c2)OCO3)oc1N1CCCCCC1 | -34.6 |
| CCN(Cc1ccc(Cl)c(Cl)c1)C(=O)CCn1cncn1 | 9.87 |
| Cc1cc(C[C@@H]2COC[C@@H]2NC(=O)Cn2c(=O)oc3ccccc32)on1 | -14 |
| N#Cc1nccnc1N1CCC(OCCCc2ccccc2)C1 (stereo not drawn) | 4.31 |
| COc1ccnc(CNc2nc(C)nc(C)c2C)c1 | -1.7 |
| Cc1csc(CN2CCC3(CC2)COC(COc2ccccn2)C3)n1 (stereo not drawn) | -113 |
| Cc1c2nnn(CC(=O)N(C)C)c(=O)c2nn1C | -4.26 |
| Cc1c(C(=O)NCC(C)C)nnn1-c1cccc2c1CCN(C)C2 | -7.69 |
| CCc1noc(CC)c1CC(=O)N1CCN(C(C#N)C(C)C)CC1 (stereo not drawn) | -9.66 |
| c1cnc(N2CCOC3(CCN(CC4CCCCC4)CC3)C2)nc1 | 0.256 |
| Cn1cc(C(=O)N2CCSc3ccccc32)ccc1=O | -22.9 |
| CCOc1ccc(-c2cc(=O)n3c(n2)CCCCC3)cc1 | 5.36 |
| Cc1c(Br)cccc1CNC1(CCO)CCOCC1 | -10.7 |
| CC(=O)Nc1ccc(CNc2cccc(CS(C)(=O)=O)c2)cc1 | -6.91 |
| CN1CCC(N2CCC[C@H]2c2nc(-c3cncnc3N)no2)CC1 | -5.33 |
| Cc1cc(C)c2c(N3CCC(C(=O)N4CCCC4)CC3)ncnc2n1 | -0.218 |
| COc1ccc(Cc2nc3c([nH]2)CC(C)(C)CNC3=O)c(OC)c1 | -1.02 |

| Structure (SMILES) | cytotoxicity at 10 µM [%] |
| --- | --- |
| Cc1cccc(C(=O)NCc2ccc(N3CCCCCC3)nc2)n1 | -5.34 |
| COc1ccc(NC(=O)c2ccc[nH]2)c(N2CCN(C(C)=O)CC2)n1 | -11.2 |
| Cn1c(=O)oc2cc(S(=O)(=O)N3CCC(c4ccccc4)C3)c(Cl)cc21 (stereo not drawn) | 12.4 |
| CN1CC(=O)N(c2cccc(F)c2)CC12CCN(Cc1nccs1)C2 (stereo not drawn) | 2.08 |
| CCNC(=O)c1ccc(NC(=O)N(C)Cc2cc(C)on2)cc1 | -4.22 |
| CC(C)(C)NC(=O)C1CSCN1S(=O)(=O)c1ccccc1F (stereo not drawn) | -8.23 |
| COCCOc1ccc(CNc2cnc3ccccc3n2)cn1 | 8.15 |
| CCOc1ccc(C2CCCN2C(=O)NCCn2ccnc2)cc1 (stereo not drawn) | 0.632 |
| N#Cc1cn[nH]c1NCc1cc(Br)ccc1O | -7.29 |
| COCCCSc1ccc(NCc2cscn2)cc1 | 6.43 |
| CCN(C)c1ncnc2c1CCN(Cc1ccc(F)cc1)CC2 | 3.1 |
| Cc1cc(C)n(CC2CCCN2C(=O)c2ccc3[nH]cnc3c2)n1 (stereo not drawn) | 3.18 |
| CN(CCOc1cccc(CNC(=O)C2CC2)c1)C1CCOCC1 | -7.12 |
| COc1ccc(C)c(NC(=O)NCc2cccc(N(C)C)n2)c1 | 6.13 |
| CN(C)c1cc(CNCc2ccc(N3CCOCC3)cc2)ccn1 | 23.3 |
| CC(C)(C)C(=O)NCCn1ccc(-c2ccccn2)n1 | 6.47 |
| COc1cccc(CNC(=O)c2cc(C)nc(N3CCCC3)n2)c1 | 23.1 |
| COc1c(C2CCCN2CC(=O)Nc2cc(C)nn2C)c(C)nn1C (stereo not drawn) | 3.72 |
| Cc1cc(CNc2ccccc2Cl)no1 | -7.77 |
| Cc1ccc(NC(=O)C2CSCN2C(=O)c2cc[nH]n2)c(C)c1 (stereo not drawn) | -6.1 |
| Cc1ccc(N2C[C@H]3CCC[C@@H](CN(C)C)[C@H]3C2)nn1 | 8.82 |
